Experimental data reported in ChEMBL document CHEMBL1154098, “Synthesis, characterization and in vitro antimicrobial activity of novel 2-thioxo-4-thiazolidinones and 4,4'-bis(2-thioxo-4-thiazolidinone-3-yl)diphenylsulfones” (2009).

Columns and labels:
Staphylococcus aureus [1] = assay: Antibacterial activity against Staphylococcus aureus NCTC 7447 at 1 mg/mL […] by agar diffusion assay; assay type: functional; settings: read-out: DIZ
Serratia marcescens [2] = assay: Antibacterial activity against Serratia marcescens IMRU 70 at 1 mg/mL […] by agar diffusion assay; assay type: functional; settings: read-out: DIZ
Proteus mirabilis [3] = assay: Antibacterial activity against Proteus mirabilis NCT 289 at 1 mg/mL […] by agar diffusion assay; assay type: functional; settings: read-out: DIZ
Aspergillus ochraceus [4] = assay: Antifungal activity against Aspergillus ochraceus Wilhelm AUCC 230 at 1 mg/mL after 48 hrs by agar diffusion assay; assay type: functional; settings: Wilhelm AUCC 230, 48 h, read-out: DIZ
Outline: (§1)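 Fungi were grown on Czapek's–Dox agar and assayed by agar diffusion. Test solution was 1 mg mL-1 in DMF, with DMF as negative control. After 48 h incubation, the inhibition zone diameter was measured in mm.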

Penicillium chrysogenum [5] = assay: Antifungal activity against Penicillium chrysogenum Thom AUCC 530 at 1 mg/mL after 48 hrs by agar diffusion assay; assay type: functional; settings: Thom AUCC 530, 48 h, read-out: DIZ; outline: as §1
Bacillus cereus [6] = assay: Antibacterial activity against Bacillus cereus ATCC 14579 at 1 mg/mL […] by agar diffusion assay; assay type: functional; settings: read-out: DIZ
Bacillus cereus [7] = assay: Antibacterial activity against Bacillus cereus ATCC 14579 after 24 hrs by agar diffusion assay; assay type: functional; settings: ATCC 14579, 24 h
Penicillium chrysogenum [8] = assay: Antifungal activity against Penicillium chrysogenum Thom AUCC 530 after 48 hrs by agar diffusion assay; assay type: functional; settings: Thom AUCC 530, 48 h
Aspergillus ochraceus [9] = assay: Antifungal activity against Aspergillus ochraceus Wilhelm AUCC 230 at 30 ug/mL after 48 hrs by agar diffusion assay; assay type: functional, organism-based
Penicillium chrysogenum [10] = assay: Antifungal activity against Penicillium chrysogenum Thom AUCC 530 at 30 ug/mL after 48 hrs by agar diffusion assay; assay type: functional, organism-based
Outline: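 Agar-diffusion assay on Czapek's–Dox agar inoculated with the fungal culture. Test solutions were 1 mg mL-1 in DMF, with DMF as the negative control and Mycostatine (30 µg mL-1) as the reference drug. Plates were incubated for 48 h, and the inhibition zone diameter was measured in mm.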

Staphylococcus aureus [11] = assay: Antibacterial activity against Staphylococcus aureus NCTC 7447 at 25 ug/mL […] by agar diffusion assay; assay type: functional; settings: read-out: DIZ
Serratia marcescens [12] = assay: Antibacterial activity against Serratia marcescens IMRU 70 at 25 ug/mL […] by agar diffusion assay; assay type: functional; settings: read-out: DIZ
Proteus mirabilis [13] = assay: Antibacterial activity against Proteus mirabilis NCT 289 at 25 ug/mL […] by agar diffusion assay; assay type: functional; settings: read-out: DIZ
Bacillus cereus [14] = assay: Antibacterial activity against Bacillus cereus ATCC 14579 at 25 ug/mL […] by agar diffusion assay; assay type: functional; settings: read-out: DIZ
Aspergillus ochraceus [15] = assay: Antifungal activity against Aspergillus ochraceus Wilhelm AUCC 230 at 25 ug/mL after 24 hrs by agar diffusion assay; assay type: functional; settings: Wilhelm AUCC 230, 24 h, read-out: DIZ
Penicillium chrysogenum [16] = assay: Antifungal activity against Penicillium chrysogenum Thom AUCC 530 at 25 ug/mL after 24 hrs by agar diffusion assay; assay type: functional; settings: Thom AUCC 530, 24 h, read-out: DIZ

Compound	zone of inhibition at 1000 µg/mL (Staphylococcus aureus [1]) [mm]	zone of inhibition at 1000 µg/mL (Serratia marcescens [2]) [mm]	zone of inhibition at 1000 µg/mL (Proteus mirabilis [3]) [mm]	zone of inhibition at 1000 µg/mL (Aspergillus ochraceus [4]) [mm]	zone of inhibition at 1000 µg/mL (Penicillium chrysogenum [5]) [mm]	zone of inhibition at 1000 µg/mL (Bacillus cereus [6]) [mm]	MIC (Bacillus cereus [7]) [µg/mL]	MIC (Penicillium chrysogenum [8]) [µg/mL]	inhibition zone (IZ) (Aspergillus ochraceus [9]) [mm]	inhibition zone (IZ) (Penicillium chrysogenum [10]) [mm]	zone of inhibition at 25 µg/mL (Staphylococcus aureus [11]) [mm]	zone of inhibition at 25 µg/mL (Serratia marcescens [12]) [mm]	zone of inhibition at 25 µg/mL (Proteus mirabilis [13]) [mm]	zone of inhibition at 25 µg/mL (Bacillus cereus [14]) [mm]	zone of inhibition at 25 µg/mL (Aspergillus ochraceus [15]) [mm]	zone of inhibition at 25 µg/mL (Penicillium chrysogenum [16]) [mm]
CN(C)/C=N/S(=O)(=O)c1ccc(N2C(=O)/C(=C\N(C)C)SC2=S)cc1	16	12	20	16	16	15	–	–	–	–	–	–	–	–	–	–
NS(=O)(=O)c1ccc(N2C(=O)CSC2=S)cc1	28	20	24	18	16	13	–	–	–	–	–	–	–	–	–	–
COc1ccc(/C=C2\SC(=S)N(c3ccc(S(=O)(=O)c4ccc(N5C(=O)/C(=C/c6ccc(OC)cc6)SC5=S)cc4)cc3)C2=O)cc1	17	13	25	11	11	16	–	–	–	–	–	–	–	–	–	–
Cc1ccc(/C=C2/SC(=S)N(c3ccc(S(N)(=O)=O)cc3)C2=O)cc1	14	18	17	14	10	34	< 50	–	–	–	–	–	–	–	–	–
NS(=O)(=O)c1ccc(N2C(=O)/C(=C\c3ccc(/C=C4/SC(=S)N(c5ccc(S(N)(=O)=O)cc5)C4=O)cc3)SC2=S)cc1	13	19	22	16	15	33	< 50	–	–	–	–	–	–	–	–	–
O=C1CSC(=S)N1c1ccc(S(=O)(=O)Nc2ncccn2)cc1	18	22	19	15	35	16	–	< 50	–	–	–	–	–	–	–	–
N#CC(C#N)=C1SC(=S)N(c2ccc(S(N)(=O)=O)cc2)C1=O	15	24	18	14	14	32	< 50	–	–	–	–	–	–	–	–	–
O=C1CSC(=S)N1c1ccc(S(=O)(=O)c2ccc(N3C(=O)CSC3=S)cc2)cc1	15	10	24	26	12	13	–	–	–	–	–	–	–	–	–	–
NYSTATIN	–	–	–	–	–	–	–	–	40	43	–	–	–	–	–	–
CC1(C)S[C@@H]2[C@H](NC(=O)[C@H](N)c3ccccc3)C(=O)N2[C@H]1C(=O)O [AMPICILLIN]	–	–	–	–	–	–	–	–	–	–	40	40	40	43	10	16
CCO/C=C1/SC(=S)N(c2ccc(S(N)(=O)=O)cc2)C1=O	25	23	23	12	18	12	–	–	–	–	–	–	–	–	–	–
COc1ccc(/C=C2/SC(=S)N(c3ccc(S(N)(=O)=O)cc3)C2=O)cc1	27	15	19	19	17	10	–	–	–	–	–	–	–	–	–	–
